# Assay results collected from several papers.
# Cell line: Calu-3
# Effect on: cell growth or viability
Compound,method,time,CC50
CCC(CC)COC(=O)[C@H](C)N[P@](=O)(OC[C@H]1O[C@@](C#N)(c2ccc3c(N)ncnn23)[C@H](O)[C@@H]1O)Oc1ccccc1,MTT,48 h,≥ 250 µM
CN(C)C(=O)COC(=O)Cc1ccc(OC(=O)c2ccc(NC(=N)N)cc2)cc1,ATP luminescence,,> 200 µM
CCS(=O)(=O)N1CC(CC#N)(n2cc(-c3ncnc4[nH]ccc34)cn2)C1,resazurin,,> 60 µM
O=C(Nc1ccc2c(c1)OCO2)c1nnc(C(=O)N2CCCC(C(=O)NCc3ccccc3)C2)s1 (centres unmarked),MTT,48 h,151 µM
COc1cc(Nc2ccnc3ccc(Br)cc23)cc(OC)c1OC,resazurin,,> 60 µM
O=C1Nc2cc(C(F)(F)F)ccc2Oc2ccsc21,MTT,72 h,> 100 µM
CC(C)[C@H](NC(=O)c1ccccc1NC(=O)c1ccccc1)C(=O)N[C@H](CO)C(C)C,MTT,48 h,> 250 µM
O=C(NCc1ccc(F)cc1)c1cccc(Nc2ccc(-c3ccccc3)nn2)c1,MTS,48 h,> 100 µM
CN1C(=O)c2ccccc2[S+]([O-])c2cc([N+](=O)[O-])ccc2S1(=O)=O (centres unmarked),MTT,72 h,> 100 µM
COc1cc2ncnc(Nc3ccc(F)c(Cl)c3)c2cc1OCCCN1CCOCC1,resazurin,,> 60 µM
CCOC(=O)c1c(NCc2ccc(SC)cc2)c2cccc(C)c2[nH]c1=O,MTS,48 h,> 100 µM
